Legend:
[1] = molecular target: DNA topoisomerase 2-alpha (Homo sapiens) (UniProt P11388); assay: Inhibition of full-length human recombinant topoisomerase 2-alpha mediated relaxation and cleavage of supercoiled pBR322 plasmid DNA to linear DNA by ethidium bromide staining based gel electrophoresis assay
Summary of the method: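 Recombinant full-length human topoisomerase IIα with supercoiled pBR322 DNA at 37 °C. Components mixed on ice before drug addition. Complexes trapped with SDS; products run on ethidium bromide gels. Linear DNA identified against a HindIII-linearized marker; repeated on three days.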

SK-MEL-5 = assay: Cytotoxicity against human SK-MEL-5 cells assessed as cell growth at 50 uM by SRB assay; type: functional; conditions: read-out: Activity
CAKI-1 [2] = assay: Cytotoxicity against human Caki1 cells assessed as cell growth at 50 uM by SRB assay; type: functional; conditions: read-out: Activity
RPMI-8226 = assay: Cytotoxicity against human RPMI8226 cells by SRB assay; type: functional
Summary of the method: (§1)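 NCI-60 panel screen; 5-dose testing giving GI50 per cell line, plus a single 10 µM one-dose test. Method details not given beyond the NCI screen.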

SR = assay: Cytotoxicity against human SR cells by SRB assay; type: functional; summary of the method: as §1
SNB-19 [3] = assay: Cytotoxicity against human SNB19 cells by SRB assay; type: functional; summary of the method: as §1
IGROV-1 = assay: Cytotoxicity against human IGROV1 cells by SRB assay; type: functional; summary of the method: as §1
OVCAR-5 [4] = assay: Cytotoxicity against human OVCAR5 cells by SRB assay; type: functional; summary of the method: as §1
[5] = Cytotoxicity against human NCI-ADR-RES cells by SRB assay; type: functional; summary of the method: as §1
SN12C [6] = assay: Cytotoxicity against human SN12C cells by SRB assay; type: functional; summary of the method: as §1
TK-10 = assay: Cytotoxicity against human TK10 cells by SRB assay; type: functional; summary of the method: as §1
MOLT-4 = assay: Cytotoxicity against human MOLT4 cells assessed as cell growth at 0.005 uM by SRB assay; type: functional; conditions: read-out: Activity
A549 [7] = assay: Cytotoxicity against human A549/ATCC cells assessed as cell growth at 0.005 uM by SRB assay; type: functional; conditions: read-out: Activity
HOP-92 = assay: Cytotoxicity against human HOP92 cells assessed as cell growth at 0.005 uM by SRB assay; type: functional; conditions: read-out: Activity
Summary of the method: (§2)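 Measured in the NCI-60 human tumour cell line panel using five-dose testing. Growth was recorded at each dose for each cell line, and a GI50 was derived for each line.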

NCI-H226 [8] = assay: Cytotoxicity against human NCI-H226 cells assessed as cell growth at 0.005 uM by SRB assay; type: functional; conditions: read-out: Activity
COLO 205 = assay: Cytotoxicity against human COLO205 cells assessed as cell growth at 0.005 uM by SRB assay; type: functional; conditions: read-out: Activity
HCC 2998 = assay: Cytotoxicity against human HCC2998 cells assessed as cell growth at 0.005 uM by SRB assay; type: functional; conditions: read-out: Activity; summary of the method: as §2
SNB-19 [9] = assay: Cytotoxicity against human SNB19 cells assessed as cell growth at 0.005 uM by SRB assay; type: functional; conditions: read-out: Activity
OVCAR-5 [10] = assay: Cytotoxicity against human OVCAR5 cells assessed as cell growth at 0.005 uM by SRB assay; type: functional; conditions: read-out: Activity
OVCAR-8 [11] = assay: Cytotoxicity against human OVCAR8 cells assessed as cell growth at 0.005 uM by SRB assay; type: functional; conditions: read-out: Activity
786-0 [12] = assay: Cytotoxicity against human 786-0 cells assessed as cell growth at 0.005 uM by SRB assay; type: functional; conditions: read-out: Activity
CAKI-1 [13] = assay: Cytotoxicity against human Caki1 cells assessed as cell growth at 0.005 uM by SRB assay; type: functional; conditions: read-out: Activity
SN12C [14] = assay: Cytotoxicity against human SN12C cells assessed as cell growth at 0.005 uM by SRB assay; type: functional; conditions: read-out: Activity
MCF7 = assay: Cytotoxicity against human MCF7 cells assessed as cell growth at 0.005 uM by SRB assay; type: functional; conditions: read-out: Activity
M14 = assay: Cytotoxicity against human M14 cells assessed as cell growth at 0.05 uM by SRB assay; type: functional; conditions: read-out: Activity
SK-MEL-2 = assay: Cytotoxicity against human SK-MEL-2 cells assessed as cell growth at 0.05 uM by SRB assay; type: functional; conditions: read-out: Activity
ACHN = assay: Cytotoxicity against human ACHN cells assessed as cell growth at 0.05 uM by SRB assay; type: functional; conditions: read-out: Activity
MDA-MB-468 = assay: Cytotoxicity against human MDA-MB-468 cells assessed as cell growth at 0.05 uM by SRB assay; type: functional; conditions: read-out: Activity
A549 [15] = assay: Cytotoxicity against human A549/ATCC cells assessed as cell growth at 0.5 uM by SRB assay; type: functional; conditions: read-out: Activity
NCI-H226 [16] = assay: Cytotoxicity against human NCI-H226 cells assessed as cell growth at 0.5 uM by SRB assay; type: functional; conditions: read-out: Activity
NCI-H522 = assay: Cytotoxicity against human NCI-H522 cells assessed as cell growth at 0.5 uM by SRB assay; type: functional; conditions: read-out: Activity
OVCAR-8 [17] = assay: Cytotoxicity against human OVCAR8 cells assessed as cell growth at 0.5 uM by SRB assay; type: functional; conditions: read-out: Activity
[18] = Cytotoxicity against human NCI-ADR-RES cells assessed as cell growth at 0.5 uM by SRB assay; type: functional; conditions: read-out: Activity
CAKI-1 [19] = assay: Cytotoxicity against human Caki1 cells assessed as cell growth at 0.5 uM by SRB assay; type: functional; conditions: read-out: Activity
T47D = assay: Cytotoxicity against human T47D cells assessed as cell growth at 0.5 uM by SRB assay; type: functional; conditions: read-out: Activity
786-0 [20] = assay: Cytotoxicity against human 786-0 cells assessed as cell growth at 5 uM by SRB assay; type: functional; conditions: read-out: Activity
UO-31 = assay: Cytotoxicity against human UO31 cells assessed as cell growth at 5 uM by SRB assay; type: functional; conditions: read-out: Activity
DU-145 = assay: Cytotoxicity against human DU145 cells assessed as cell growth at 5 uM by SRB assay; type: functional; conditions: read-out: Activity; summary of the method: as §2
[21] = Cytotoxicity against human Hs578T cells assessed as cell growth at 5 uM by SRB assay; type: functional; conditions: Hs-578T, read-out: Activity; summary of the method: as §2
[22] = read-out: LC50 (the source's name)
[23] = read-out: pLC50 (the source's name) (converted)

Sequence of DNA topoisomerase 2-alpha (Homo sapiens) (P11388 whole entry): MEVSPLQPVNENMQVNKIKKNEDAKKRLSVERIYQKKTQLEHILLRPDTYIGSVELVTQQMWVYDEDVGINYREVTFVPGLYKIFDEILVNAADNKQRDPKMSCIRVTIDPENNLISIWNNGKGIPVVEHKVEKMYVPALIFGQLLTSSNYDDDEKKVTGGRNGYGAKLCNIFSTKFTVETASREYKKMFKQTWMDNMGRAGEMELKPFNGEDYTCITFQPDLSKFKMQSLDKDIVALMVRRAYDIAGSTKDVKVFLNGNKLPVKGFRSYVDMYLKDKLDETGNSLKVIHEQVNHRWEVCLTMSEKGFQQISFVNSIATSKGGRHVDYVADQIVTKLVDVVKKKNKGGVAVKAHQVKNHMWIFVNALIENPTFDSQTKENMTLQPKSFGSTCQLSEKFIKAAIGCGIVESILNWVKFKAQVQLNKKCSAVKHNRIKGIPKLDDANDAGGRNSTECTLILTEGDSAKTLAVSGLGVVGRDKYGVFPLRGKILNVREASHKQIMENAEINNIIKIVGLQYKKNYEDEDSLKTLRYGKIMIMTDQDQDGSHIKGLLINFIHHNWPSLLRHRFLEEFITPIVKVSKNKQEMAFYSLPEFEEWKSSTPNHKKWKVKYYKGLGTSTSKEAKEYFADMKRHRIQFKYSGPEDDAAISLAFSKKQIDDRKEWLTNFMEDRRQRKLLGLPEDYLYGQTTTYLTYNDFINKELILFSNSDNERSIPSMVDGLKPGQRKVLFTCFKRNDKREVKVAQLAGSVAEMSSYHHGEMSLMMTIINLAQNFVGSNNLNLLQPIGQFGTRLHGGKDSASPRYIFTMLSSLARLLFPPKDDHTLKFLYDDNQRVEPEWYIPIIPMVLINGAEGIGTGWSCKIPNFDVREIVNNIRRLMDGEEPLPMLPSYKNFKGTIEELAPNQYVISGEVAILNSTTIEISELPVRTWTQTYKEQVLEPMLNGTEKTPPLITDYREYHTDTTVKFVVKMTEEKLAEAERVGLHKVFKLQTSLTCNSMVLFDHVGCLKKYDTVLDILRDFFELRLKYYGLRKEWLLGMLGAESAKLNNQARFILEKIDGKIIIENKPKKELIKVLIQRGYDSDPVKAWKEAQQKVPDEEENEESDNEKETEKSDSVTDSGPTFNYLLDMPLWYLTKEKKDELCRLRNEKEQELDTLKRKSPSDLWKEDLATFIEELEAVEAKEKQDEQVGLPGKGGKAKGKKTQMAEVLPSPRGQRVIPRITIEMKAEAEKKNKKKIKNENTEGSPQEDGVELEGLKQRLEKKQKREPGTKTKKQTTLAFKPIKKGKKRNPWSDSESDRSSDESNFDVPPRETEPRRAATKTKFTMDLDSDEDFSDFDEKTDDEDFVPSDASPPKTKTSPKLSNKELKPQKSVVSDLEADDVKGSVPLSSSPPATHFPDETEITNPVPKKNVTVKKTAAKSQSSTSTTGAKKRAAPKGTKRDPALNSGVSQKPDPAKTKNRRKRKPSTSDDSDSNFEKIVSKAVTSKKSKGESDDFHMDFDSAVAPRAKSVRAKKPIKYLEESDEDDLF

For `COc1cc([C@@H]2c3cc4c(cc3[C@@H](NC(=O)CN3CCN(CCCCCCCCCCN5CCN(CC(=O)N[C@@H]6c7cc8c(cc7[C@@H](c7cc(OC)c(O)c(OC)c7)[C@H]7C(=O)OC[C@@H]76)OCO8)CC5)CC3)[C@H]3COC(=O)[C@H]23)OCO4)cc(OC)c1O`, the “Effect on topoisomerase 2-alpha DNA cleavage (qualitative)” value [1] was “Dose-dependent effect”, the growth at 50 µM (SK-MEL-5) was -68% and the growth at 50 µM (CAKI-1 [2]) was -97%. For the same compound, the GI50 (RPMI-8226; read-out: GI50) was 16.3 nM, the CC50 (RPMI-8226; [22]) was over 50000 nM and the TGI (RPMI-8226; read-out: TGI) was 369 nM. For the same compound, the GI50 (RPMI-8226; read-out: pGI50 (converted)) was 16.2 nM, the CC50 (RPMI-8226; [23]) was over 50100 nM and the TGI (RPMI-8226; read-out: pTGI (converted)) was 372 nM. For the same compound, the GI50 (SR; read-out: GI50) was 232 nM, the CC50 (SR; [22]) was over 50000 nM and the TGI (SR; read-out: TGI) was 1810 nM. The GI50 (SR; read-out: pGI50 (converted)) was 229 nM, the CC50 (SR; [23]) was over 50100 nM and the TGI (SR; read-out: pTGI (converted)) was 1820 nM. For the same compound, the GI50 (SNB-19 [3]; read-out: GI50) was 352 nM, the CC50 (SNB-19 [3]; [22]) was 2790 nM and the TGI (SNB-19 [3]; read-out: TGI) was 1100 nM. It also gave a GI50 (SNB-19 [3]; read-out: pGI50 (converted)) of 355 nM, a CC50 (SNB-19 [3]; [23]) of 2820 nM and a TGI (SNB-19 [3]; read-out: pTGI (converted)) of 1100 nM. The GI50 (IGROV-1; read-out: GI50) was 360 nM, the CC50 (IGROV-1; [22]) was over 50000 nM and the TGI (IGROV-1; read-out: TGI) was 7590 nM. The GI50 (IGROV-1; read-out: pGI50 (converted)) was 363 nM, the CC50 (IGROV-1; [23]) was over 50100 nM and the TGI (IGROV-1; read-out: pTGI (converted)) was 7590 nM. For the same compound, the GI50 (OVCAR-5 [4]; read-out: GI50) was 830 nM, the CC50 (OVCAR-5 [4]; [22]) was 19500 nM and the TGI (OVCAR-5 [4]; read-out: TGI) was 5650 nM. It also gave a GI50 (OVCAR-5 [4]; read-out: pGI50 (converted)) of 832 nM, a CC50 (OVCAR-5 [4]; [23]) of 19500 nM and a TGI (OVCAR-5 [4]; read-out: pTGI (converted)) of 5620 nM. It also gave a GI50 ([5]; read-out: GI50) of 6480 nM, a CC50 [5, 22] of over 50000 nM and a TGI ([5]; read-out: TGI) of over 50000 nM. For the same compound, the GI50 ([5]; read-out: pGI50 (converted)) was 6460 nM, the CC50 [5, 23] was over 50100 nM and the TGI ([5]; read-out: pTGI) was over 50100 nM. The GI50 (SN12C [6]; read-out: GI50) was 185 nM, the CC50 (SN12C [6]; [22]) was over 50000 nM and the TGI (SN12C [6]; read-out: TGI) was 5820 nM. For the same compound, the GI50 (SN12C [6]; read-out: pGI50 (converted)) was 186 nM, the CC50 (SN12C [6]; [23]) was over 50100 nM and the TGI (SN12C [6]; read-out: pTGI (converted)) was 5890 nM. For the same compound, the GI50 (TK-10; read-out: GI50) was 1440 nM, the CC50 (TK-10; [22]) was 15400 nM and the TGI (TK-10; read-out: TGI) was 4570 nM. The GI50 (TK-10; read-out: pGI50 (converted)) was 1450 nM, the CC50 (TK-10; [23]) was 15500 nM and the TGI (TK-10; read-out: pTGI (converted)) was 4570 nM. For the same compound, the growth at 0.005 µM (MOLT-4) was 88%, the growth at 0.005 µM (A549 [7]) was 74% and the growth at 0.005 µM (HOP-92) was 91%. It also gave a growth at 0.005 µM (NCI-H226 [8]) of 92%, a growth at 0.005 µM (COLO 205) of 90% and a growth at 0.005 µM (HCC 2998) of 99%. It also gave a growth at 0.005 µM (SNB-19 [9]) of 99%, a growth at 0.005 µM (OVCAR-5 [10]) of 95% and a growth at 0.005 µM (OVCAR-8 [11]) of 101%. For the same compound, the growth at 0.005 µM (786-0 [12]) was 97%, the growth at 0.005 µM (CAKI-1 [13]) was 93% and the growth at 0.005 µM (SN12C [14]) was 94%. For the same compound, the growth at 0.005 µM (MCF7) was 90%, the growth at 0.05 µM (M14) was 94% and the growth at 0.05 µM (SK-MEL-2) was 89%. It also gave a growth at 0.05 µM (ACHN) of 88%, a growth at 0.05 µM (MDA-MB-468) of 99% and a growth at 0.5 µM (A549 [15]) of 9%. For the same compound, the growth at 0.5 µM (NCI-H226 [16]) was 49%, the growth at 0.5 µM (NCI-H522) was 14% and the growth at 0.5 µM (OVCAR-8 [17]) was 51%. For the same compound, the growth at 0.5 µM [18] was 101%, the growth at 0.5 µM (CAKI-1 [19]) was 81% and the growth at 0.5 µM (T47D) was 49%. The growth at 5 µM (786-0 [20]) was -13%, the growth at 5 µM (UO-31) was -13% and the growth at 5 µM (DU-145) was -7%. The growth at 5 µM [21] was 41%.
